The source of these data is the array DNA melting data of Ke et al. (doi:10.1101/2024.01.08.574731).

A short description of data set [1]: folding enthalpy; higher = less favourable; fluorescence melt of hairpins on a sequencing array, two-state fit. The note with it: sodium 0.088 M. In short, it runs like this:
(§1)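 Cy3 fluorescence of library hairpins on a sequenced MiSeq flow cell, with annealed Cy3 and quencher oligos, was imaged in 50 mM Na-HEPES pH 8.0, 25 mM NaCl in 2.5 °C steps up to 60 °C. Signals were normalised to pre-quench Cy3 and to control variants. Melting temperature and folding enthalpy came from bootstrapped two-state fits, inverse-variance combined over four replicates. Fitted temperatures were raised by 9.35 °C to match UV melts.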

Data set [2] in a line: melting temperature; fluorescence melt of hairpins on a sequencing array, two-state fit, raised by 9.35 °C to match UV melts. To be noted: sodium 0.088 M. In a few lines: as §1

On to GGAGGCGAAAGCCTTCC ((((((....))).))), for which the folding enthalpy in data set [1] was -13.5 kcal/mol. In data set [2], the Tm amounted to 57.9 °C.

On to GGAGGCGGAAACACCTCC (((((.(....).))))), for which the folding enthalpy in data set [1] was -39.4 kcal/mol. In addition, the Tm in data set [2] was 50.1 °C.

Consider GGAGGCGGAAACGCCCCC ((.((((....)))).)), for which, in data set [1], the folding enthalpy was -14.8 kcal/mol. In addition, in data set [2], the Tm came out at 56.4 °C.

Consider GGAGGGACGAAAGTCTCC (((..(((....)))))), for which the folding enthalpy in data set [1] was -13.4 kcal/mol. Besides, the Tm in data set [2] worked out at 39.2 °C.

For the sequence GGAGGGCGAAAGCCGTCC (((.(((....))).))), the folding enthalpy in data set [1] was -21 kcal/mol. In addition, the Tm in data set [2] is 67 °C.

On to GGAGGGGCGAAAGCCTCC (((..(((....)))))), for which, in data set [1], the folding enthalpy is -13.4 kcal/mol. In data set [2], the Tm stood at 44.8 °C.

As for GGAGGGGGAAACCCTTCC (((.(((....))).))), the folding enthalpy in data set [1] is -25.7 kcal/mol. For the same sequence, in data set [2], the Tm turned out to be 49.2 °C.

In the case of GGAGGGGGAAACTCCTCC (((((.(....).))))), in data set [1], the folding enthalpy is -32.6 kcal/mol. Also, in data set [2], the Tm is 53.8 °C.

On to GGAGGTCGAAAGACTCC (((.(((....)))))), for which, in data set [1], the folding enthalpy was -21.3 kcal/mol. Also, in data set [2], the Tm stood at 51.1 °C.

Turning to GGAGGTGAAAACCTCC ((((((....)))))), the folding enthalpy in data set [1] was -33.8 kcal/mol. Moreover, the Tm in data set [2] amounted to 66.2 °C.

Consider GGAGGTGGAAACGTCTCC ((((..(....)..)))), for which the folding enthalpy in data set [1] is -18.4 kcal/mol. Besides, the Tm in data set [2] worked out at 35.9 °C.

With GGAGTAGGAAACTACTTC (.(((((....))))).), in data set [1], the folding enthalpy is -29.2 kcal/mol. For the same sequence, the Tm in data set [2] came out at 44.4 °C.

As for GGAGTATCGAAAGATTCC (((..(((....)))))), the folding enthalpy in data set [1] was -13.1 kcal/mol. Further, the Tm in data set [2] turned out to be 26.6 °C.

Regarding GGAGTCGAAAGACTGTCC ((((((....)))..))), in data set [1], the folding enthalpy is -12.1 kcal/mol. In data set [2], the Tm turned out to be 35.2 °C.

As to GGAGTGGGAAACCATTCC (((.(((....))).))), the folding enthalpy in data set [1] is -31 kcal/mol. In addition, the Tm in data set [2] was determined as 46 °C.

With GGAGTTCGAAAGAAATCC (((.(((....))).))), in data set [1], the folding enthalpy is -33.8 kcal/mol. Moreover, the Tm in data set [2] turned out to be 49.2 °C.

With GGAGTTGAAAAACTCC ((((((....)))))), the folding enthalpy in data set [1] is -36.2 kcal/mol. Moreover, the Tm in data set [2] came out at 55.7 °C.

With GGAGTTGGAAACAACTTC (.(((((....))))).), the folding enthalpy in data set [1] is -31.1 kcal/mol. Also, the Tm in data set [2] came to 47.5 °C.

As to GGATAATCGAAAGATTCC (((..(((....)))))), the folding enthalpy in data set [1] is -14 kcal/mol. Also, the Tm in data set [2] came to 27.6 °C.

On to GGATACCGAAAGGTTTCC (((.(((....))).))), for which, in data set [1], the folding enthalpy is -37.6 kcal/mol. In addition, the Tm in data set [2] came out at 50.2 °C.

In the case of GGATACGAAAGTAGTTCC ((((((....)))..))), the folding enthalpy in data set [1] was -9.9 kcal/mol. Further, the Tm in data set [2] turned out to be 25 °C.

GGATACGAAAGTATCC ((((((....)))))): in data set [1], the folding enthalpy is -39.1 kcal/mol. In addition, the Tm in data set [2] is 66 °C.

As for GGATACGAAAGTATGTCC ((((((....)))..))), in data set [1], the folding enthalpy is -12.5 kcal/mol. Besides, the Tm in data set [2] turned out to be 30.1 °C.

For GGATACGGAAACGCATCC ((((.((....)).)))), the folding enthalpy in data set [1] was -29.1 kcal/mol. Moreover, the Tm in data set [2] worked out at 45.5 °C.

GGATACGGAAACGTACCC ((.((((....)))).)): in data set [1], the folding enthalpy was -21.1 kcal/mol. Moreover, in data set [2], the Tm was 43.3 °C.

As to GGATAGAAATATCC (((((....))))), the folding enthalpy in data set [1] is -17.5 kcal/mol. Also, the Tm in data set [2] is 36 °C.

On to GGATAGACGAAAGTCTCC (((..(((....)))))), for which, in data set [1], the folding enthalpy is -14.6 kcal/mol. In addition, in data set [2], the Tm is 33.6 °C.

Regarding GGATAGGGAAACCTACCC ((.((((....)))).)), the folding enthalpy in data set [1] was -21.9 kcal/mol. Moreover, the Tm in data set [2] was 35.2 °C.

For GGATAGGGAAACCTATTC (.(((((....))))).), the folding enthalpy in data set [1] is -29.4 kcal/mol. Also, the Tm in data set [2] is 34.9 °C.

For the sequence GGATAGTCGAAAGACTCC (((..(((....)))))), in data set [1], the folding enthalpy is -13.6 kcal/mol. In data set [2], the Tm was found to be 33.1 °C.

Turning to GGATATCCGAAAGGATCC (((..(((....)))))), the folding enthalpy in data set [1] is -11.4 kcal/mol. In data set [2], the Tm stood at 32.3 °C.

Consider GGATATCGAAAGATCTCC (((.(((....))).))), for which the folding enthalpy in data set [1] was -30.9 kcal/mol. In addition, in data set [2], the Tm worked out at 39.1 °C.

GGATATCGAAAGATGTCC (((.(((....))).))): the folding enthalpy in data set [1] was -38.9 kcal/mol. Besides, the Tm in data set [2] was 52 °C.

As to GGATATGGAAACACATCC ((((.((....)).)))), the folding enthalpy in data set [1] is -26.3 kcal/mol. The Tm in data set [2] was found to be 31.5 °C.

With GGATCACCGAAAGGTTCC (((..(((....)))))), in data set [1], the folding enthalpy is -13.1 kcal/mol. For the same sequence, in data set [2], the Tm stood at 30.3 °C.

On to GGATCACGAAAGTGTCC (((.(((....)))))), for which the folding enthalpy in data set [1] was -25.4 kcal/mol. In data set [2], the Tm was 49.8 °C.

Consider GGATCACGAAAGTGTTCC (((.(((....))).))), for which the folding enthalpy in data set [1] is -34.3 kcal/mol. The Tm in data set [2] is 50.8 °C.
